Compounds with a hit are over-represented: about 2.5% of the library has one in this group of screens.
NR2E3 ag-1 – agonists of human nuclear receptor NR2E3. 320,000 tested, 0.12% active. GST-NR2E3/biotin-RetCOR TR-FRET, 1536-well. inhibition of corepressor binding, % at 4.78 µM. Q9Y5X4;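 active means percent inhibition above the cutoff of mean plus 3 SD of all tested compounds, set per screening campaign, cut at about 20% in these data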;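 further: 0% = DMSO wells and 100% = biotin wells as full block of FRET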
Target sequence (Q9Y5X4 whole entry, looked up): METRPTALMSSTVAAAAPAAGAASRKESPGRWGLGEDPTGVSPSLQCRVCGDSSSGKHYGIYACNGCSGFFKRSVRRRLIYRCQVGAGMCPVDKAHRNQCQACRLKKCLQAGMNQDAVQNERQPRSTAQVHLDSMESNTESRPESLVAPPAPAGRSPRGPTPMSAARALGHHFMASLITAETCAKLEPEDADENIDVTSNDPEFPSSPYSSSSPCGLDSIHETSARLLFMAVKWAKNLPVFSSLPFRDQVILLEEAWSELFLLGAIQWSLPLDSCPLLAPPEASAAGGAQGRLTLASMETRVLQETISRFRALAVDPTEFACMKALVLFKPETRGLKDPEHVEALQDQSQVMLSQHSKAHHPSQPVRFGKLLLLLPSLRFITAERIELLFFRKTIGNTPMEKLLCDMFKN
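Material – GST-tagged NR2E3 plus biotinylated RetCOR corepressor · Quantity – NR2E3 fusion 1.35 nM · Times – 5 h incubation at 4 °C · Medium – pH 7.5 Tris-based buffer · Technique – TR-FRET, Eu(K)-anti-GST donor, streptavidin-D2 acceptor, ex 340, em 617/671 nm · Benchmarks – high control biotin, low control 0.6% DMSO · Format – 1536-well plates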
ADAM17 inh – inhibitors of human ADAM17 | P78536 | recombinant ADAM17, EDANS/DABCYL FRET peptide cleavage | inhibition, % at 6.95 µM | 370,000 tested, 0.83% active | AID 720648;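 active means inhibition above the mean of compounds lying between control limits plus 3 SD, set per campaign, cut at about 8.5% in these data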;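 further: 0% = DMSO-only wells as the low control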
JMJD2C inh – blocks human GASC-1 demethylase activity; Q9H3R0; GST-JMJD2C(1-420) H3K9me3 demethylation, DELFIA europium; inhibition, % at 2.35 µM; 330,000 tested, 0.069% active; AID 2099;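 active means more than half of a compound's replicate wells show inhibition beyond 50%, single wells judged on their own value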;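 further: signal counts dimethyl H3K9 product captured on neutravidin plate; 0% = median of DMSO wells and 100% = 0.3 times that DMSO median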
NR2E3 ag-2 – agonists of human NR2E3 nuclear receptor | inhibition of corepressor binding, % at 3.98 µM | Q9Y5X4 | 360,000 tested, 0.35% active | CHO-S Gal4-NCOR/VP16-NR2E3 two-hybrid, luciferase;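 active means inhibition above the mean of all tested compounds plus 3 SD, cut at about 70% in these data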;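 further: 0% = DMSO with NR2E3 transfected cells and 100% = cells lacking NR2E3 construct; higher means lower luciferase signal from less NR2E3 corepressor binding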
KLK7 zymogen act – activates the human kallikrein-7 zymogen; AID 652039; purified proKLK7, EDANS-DABCYL substrate fluorescence; 100% is mature enzyme control, 0% vehicle; activation, % at 7 µM; 370,000 tested, 0.9% active;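 active means activation above the mean of all tested compounds plus 3 SD, computed per campaign excluding outliers beyond control limits, cut at about 13% in these data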
Target sequence (P49862 whole entry, looked up): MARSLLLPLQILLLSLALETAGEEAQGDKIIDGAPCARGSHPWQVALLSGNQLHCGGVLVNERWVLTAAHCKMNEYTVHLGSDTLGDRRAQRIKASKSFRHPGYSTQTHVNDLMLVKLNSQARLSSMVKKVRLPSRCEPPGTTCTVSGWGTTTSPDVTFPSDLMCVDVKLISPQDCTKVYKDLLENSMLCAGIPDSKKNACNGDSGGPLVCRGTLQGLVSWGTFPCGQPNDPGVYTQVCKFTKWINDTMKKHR
ADAM10 inh – inhibits human ADAM10 | O14672 | recombinant ADAM10, EDANS/DABCYL FRET peptide cleavage, 3 h | inhibition, % at 7 µM | 370,000 tested, 0.62% active | AID 720582;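 active means inhibition above a per-campaign cutoff equal to the mean of compounds falling between control-based bounds plus 3 SD, cut at about 20% in these data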;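 further: 0% = DMSO wells while the 100% control is not disclosed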
ADAM10 ctr – ADAM10 inhibition, counter-screen for ADAM17 exosite hits; shares compounds with ADAM17 inh; recombinant ADAM10, EDANS/DABCYL FRET peptide cleavage, 3 h; inhibition, % at 6.95 µM; 2,900 tested, 47% active;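 active means mean inhibition over the triplicate runs exceeds the activity threshold set in the earlier primary screen, cut at about 20% in these data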;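 further: 0% = DMSO wells and 100% = marimastat wells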
ADAM17 confirm – human ADAM17 inhibition, confirmation. shares compounds with ADAM17 inh. recombinant ADAM17, EDANS/DABCYL QFRET peptide cleavage. inhibition, % at 6.95 µM. 2,900 tested, 65% active;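 active means mean inhibition across replicates above the hit cutoff set in the primary screen, cut at about 8.5% in these data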;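 further: 0% = DMSO wells and 100% = marimastat wells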
Active calls of the source: *; . = no result given.

SMILES	NR2E3 ag-1	ADAM17 inh	JMJD2C inh	NR2E3 ag-2	KLK7 zymogen act	ADAM10 inh	ADAM10 ctr	ADAM17 confirm
CC(C)C[C@H](NC(=O)c1nc[nH]c1C(=O)N[C@@H](CCCCNC(=O)OC(C)(C)C)C(=O)OC(C)(C)C)C(=O)OCc1ccccc1	-0.3	2.8	6.1	-23.9	0.6	11.0	.	.
OC[C@@H]1CC[C@@H](Cc2ccc(-c3ccccc3)cc2)O1	.	-0.4	.	-100.0	-0.1	3.2	.	.
CN(Cc1ccccc1)S(=O)(=O)c1ccc(NC(=O)C2CCCO2)cc1 (stereo not drawn)	1.4	8.9*	5.5	-16.2	0.4	-0.1	-5.3	-1.4
CC1(c2ccccc2)NC(=O)N(CC(=O)Nc2ccccc2C(=O)NC2CC2)C1=O (stereo not drawn)	5.6	-3.0	-4.0	-24.4	0.2	-5.4	.	.
O=C(CN1c2ccccc2Sc2ccccc21)NNC(=O)Nc1cccc(Cl)c1	-3.3	8.8*	-1.1	-3.8	-0.7	-2.1	9.7	8.9*
Brc1cnc2nc[nH]c2c1	-1.9	-4.2	-9.4	-8.7	0.2	-4.2	.	.
CCOc1ccc(N(CC(=O)Nc2ccccc2C(=O)N2CCCC2)S(C)(=O)=O)cc1	3.6	-1.6	-7.1	-27.4	-0.1	-4.1	.	.
CC(C)(C)c1ccc(-c2nnc(SCC(=O)Nc3ccc(S(=O)(=O)Nc4nccs4)cc3)n2Cc2ccco2)cc1	.	9.6*	.	.	0.6	9.6	22.6*	13.3*
COc1ccc(NC(=O)c2ccc3c(c2)NC(=O)CS3)cc1	4.3	9.5*	-2.8	-42.1	1.6	4.5	9.4	6.3
O=C(NC1=NCCS1)c1cc(-c2cccc(Br)c2)nc2ccccc12	-0.7	9.1*	12.6	-29.0	-0.5	15.3	14.5	9.3*
O=C(NCc1ccc(F)cc1F)c1cc(COc2c(F)cccc2F)on1	-1.4	-1.6	10.0	-1.0	-0.9	-3.6	.	.
NS(=O)(=O)c1ccc(NCc2cc(Cl)ccc2OCc2ccc(F)cc2)cc1	-0.1	9.3*	1.2	-12.7	0.3	16.3	19.6	11.5*
Cc1ccc(NC(=O)COC(=O)CCc2nc3ccccc3c(=O)[nH]2)cc1Cl	7.8	-5.1	-0.5	-41.4	0.5	-0.2	.	.
C[C@@]12C(=O)N(c3cccc(Cl)c3)C(=O)N1[C@@H]1c3ccccc3OC[C@@H]1[C@H]2c1ccccc1	.	-2.9	3.0	-44.1	0.3	1.4	.	.
O=C(COc1ccccc1Br)NCCc1nc2ccccc2[nH]1	-5.2	8.9*	2.4	-19.2	-0.2	6.7	11.5	2.2
CCO[C@H]1OC(C(=O)Nc2ccccc2)=C[C@@H](c2csc3ccccc23)[C@@H]1CCCO	-0.9	10.1*	1.4	0.8	0.4	13.0	19.7	11.9*
COC(=O)[C@H](C(C)C)N(CCc1cn(Cc2ccc(C)cc2)nn1)S(=O)(=O)c1ccccc1Br	.	10.6*	.	.	1.0	17.8	24.0*	17.4*
CC(C)c1ccc(NS(=O)(=O)c2ccc(-n3cccn3)cc2)cc1	-0.3	9.1*	7.4	18.4	0.2	11.5	20.9*	12.1*
CCn1c(=O)c(C(=O)Nc2ccccc2)c(O)c2ccccc21	-1.2	-0.6	-5.4	12.0	0.7	0.3	.	.
COc1ccc(NC(=O)CN2CCCC2c2cccs2)cc1S(=O)(=O)N1CCCCC1 (stereo not drawn)	5.5	9.5*	-33.2	10.1	0.2	18.1	3.4	1.5
COc1ccc(C)cc1S(=O)(=O)N(CC(=O)NCc1ccc(Cl)cc1)Cc1ccccc1	-2.4	9.7*	-8.9	-6.4	0.5	18.9	31.5*	17.3*
OC(c1cccc(CN2CCCCC2)c1)c1ncc(-c2cccc3ccccc23)[nH]1 (stereo not drawn)	.	-13.7	.	-7.5	0.5	-65.6	.	.
CCOCC(=O)NC(=O)N1C[C@H]2CON(C)[C@H]2C[C@H]1c1ccc(OC)cc1	.	-5.3	.	.	0.0	-9.4	.	.
CC(C)(NO)/C(=N/O)c1cccs1	-1.9	9.2*	0.6	-13.2	0.1	8.0	5.3	5.4
CCOC(=O)C1CCN(C(=O)C(C)(C)NC(=O)Nc2ccc(Cl)cc2Cl)CC1	.	1.8	.	.	.	3.7	.	.
SMILES	NR2E3 ag-1	ADAM17 inh	JMJD2C inh	NR2E3 ag-2	KLK7 zymogen act	ADAM10 inh	ADAM10 ctr	ADAM17 confirm
CCCCC1CCC(C(=O)N(CCOC)c2c(N)n(CCCC)c(=O)[nH]c2=O)CC1 (stereo not drawn)	0.1	-1.5	6.1	0.8	0.6	-5.4	.	.
CCN(CC(O)CON=C1c2ccccc2-c2ccccc21)S(=O)(=O)c1ccc(C)cc1 (stereo not drawn)	1.2	9.4*	2.6	-45.1	-3.3	17.0	22.3*	16.9*
Cc1ccc(C)c(N2N=C(C(=O)Nc3cccc(S(=O)(=O)N4CCCCC4)c3)CCC2=O)c1	-0.5	13.3*	-3.2	-3.8	-0.9	11.7	9.1	6.2
CCCC(=O)N1CCC(C(=O)NC2CCCc3ccccc32)CC1 (stereo not drawn)	.	1.2	.	.	0.4	1.6	.	.
CCOC(=O)[C@]12CCC=C1N(Cc1cccc3ccccc13)C(=O)[C@H](CC(=O)NCc1cccs1)C2	.	11.3*	.	23.5	0.5	12.8	20.4*	11.7*
C=CCNS(=O)(=O)c1cccc(C(C)=O)c1	2.2	4.2	-5.5	-2.2	0.6	6.8	.	.
O=C(OCCC1Oc2cccnc2NC1=O)c1ccc([N+](=O)[O-])cc1 (stereo not drawn)	-3.5	9.1*	1.3	.	-0.4	12.7	2.0	5.8
COC(=O)[C@]12C[C@H](CC(=O)NCc3ccc(OC)c(OC)c3)C(=O)N(Cc3ccc4c(c3)OCO4)C1=C[C@H](C(C)(C)C)O[C@@H]2C	.	-1.0	.	.	0.6	2.0	.	.
Cc1ccc(NC(=O)C2(C)Cc3ccccc3C(=O)O2)cc1 (stereo not drawn)	5.6	-1.6	23.2	10.7	0.1	-3.2	.	.
COC(=O)[C@]12C[C@H](CC(=O)N3CCCC3)C(=O)N(Cc3ccc(Cl)cc3Cl)C1=C[C@H](C1CCCC1)O[C@@H]2C	.	-3.9	.	.	0.3	-2.0	.	.
CC1CCC(NC(=O)c2cnccn2)CC1 (stereo not drawn)	0.5	11.9*	0.6	-25.0	-0.2	2.9	2.7	1.7
CC(CC(=O)OCC(=O)NCc1ccc(Cl)cc1)c1ccccc1 (stereo not drawn)	-1.1	10.8*	3.2	-28.2	-0.6	0.5	13.6	10.2*
COc1ccc(N2CC(C(=O)Nc3nnc(SCC(=O)N4CCOCC4)s3)CC2=O)cc1 (stereo not drawn)	-0.4	-2.5	4.9	-17.6	0.4	-5.3	.	.

Bioassay records from PubChem.
